Measured values from different studies.
Lines come from different studies, so protocols differ.
Target: Serine/threonine-protein kinase Nek1 (NEK1, Homo sapiens, UniProt Q96PY6)
One construct used (Q96PY6 1-1258): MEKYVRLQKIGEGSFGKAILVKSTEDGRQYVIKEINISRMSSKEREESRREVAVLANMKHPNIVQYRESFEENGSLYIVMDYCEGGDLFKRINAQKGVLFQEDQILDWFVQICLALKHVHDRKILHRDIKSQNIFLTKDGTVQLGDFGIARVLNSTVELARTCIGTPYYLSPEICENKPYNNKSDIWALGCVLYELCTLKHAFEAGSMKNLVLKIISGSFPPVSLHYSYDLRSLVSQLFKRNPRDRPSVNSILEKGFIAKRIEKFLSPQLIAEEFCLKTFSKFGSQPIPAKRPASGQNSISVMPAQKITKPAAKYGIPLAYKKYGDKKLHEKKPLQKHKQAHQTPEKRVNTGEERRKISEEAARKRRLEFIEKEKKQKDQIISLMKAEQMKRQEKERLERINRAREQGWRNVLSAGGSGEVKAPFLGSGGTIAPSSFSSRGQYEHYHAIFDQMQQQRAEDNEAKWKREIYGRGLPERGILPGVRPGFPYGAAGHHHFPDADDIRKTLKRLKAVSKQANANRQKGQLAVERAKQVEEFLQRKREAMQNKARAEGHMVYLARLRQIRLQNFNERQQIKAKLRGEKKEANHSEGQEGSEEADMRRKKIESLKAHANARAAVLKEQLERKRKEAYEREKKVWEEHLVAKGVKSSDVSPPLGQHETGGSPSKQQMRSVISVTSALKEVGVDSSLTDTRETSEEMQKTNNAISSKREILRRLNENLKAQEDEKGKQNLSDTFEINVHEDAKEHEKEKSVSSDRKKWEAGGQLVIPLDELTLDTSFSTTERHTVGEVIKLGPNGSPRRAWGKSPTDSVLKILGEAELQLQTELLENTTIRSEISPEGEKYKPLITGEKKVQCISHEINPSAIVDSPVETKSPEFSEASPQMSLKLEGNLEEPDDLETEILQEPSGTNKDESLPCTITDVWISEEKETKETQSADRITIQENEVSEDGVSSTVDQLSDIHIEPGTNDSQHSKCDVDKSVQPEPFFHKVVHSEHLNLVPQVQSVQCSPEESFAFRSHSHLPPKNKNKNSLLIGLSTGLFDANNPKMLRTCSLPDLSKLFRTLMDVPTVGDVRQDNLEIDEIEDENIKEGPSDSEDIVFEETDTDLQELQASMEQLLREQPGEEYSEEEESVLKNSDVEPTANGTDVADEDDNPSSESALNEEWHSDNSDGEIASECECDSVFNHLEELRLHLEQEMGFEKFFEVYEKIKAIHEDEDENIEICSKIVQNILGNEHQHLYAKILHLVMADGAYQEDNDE

O=C(NCCCN1CCOCC1)c1ccc(Nc2nccc(-c3cc4ccccc4s3)n2)cc1
remaining binding (binding; competition with immobilised ligand; 1 µM): 72%

N[C@H]1CCN(c2nccc(-c3cnn4ncccc34)n2)C1
remaining binding (binding; 1 µM): 97%

COc1ncc2cc3ccccc3nc2c1C#N
remaining binding (cell-free assay; competition with immobilised ligand; 5 µM): 100%

C[C@@H](c1ccc(-n2cnc3c(N)ncnc32)cc1)N1CCc2nn(C)c(Cc3ccccc3)c2C1=O
remaining binding (binding; competition with immobilised ligand; 0.1 µM): 87%

O=C(NCCCN1CCOCC1)c1ccc(Nc2ncc(Cl)c(-c3ccc(Cl)s3)n2)cc1
remaining binding (binding; competition with immobilised ligand; 1 µM): 76%

CN(CCCC(F)(F)F)c1nccc(-c2cnn3ncccc23)n1
remaining binding (binding; 1 µM): 100%

O=C(c1ccc(Nc2ncc(Cl)c(-c3cc4ccccc4s3)n2)cc1)N1CCC(N2CCCC2)CC1
remaining binding (binding; competition with immobilised ligand; 1 µM): 27%

CN(C)c1nccc(-c2cnc3ncccn23)n1
remaining binding (binding; 1 µM): 100%

CCN1CCN(Cc2ccc(C(=O)Nc3ccc(C)c(Oc4ccc5c(c4)CC(=O)N5)c3)cc2C(F)(F)F)CC1
remaining binding (binding; competition with immobilised ligand; 1 µM): 100%

O=C(N[C@H]1CCCCC/C=C\C2C[C@@]2(C(=O)O)NC(=O)[C@@H]2C[C@@H](Oc3ccncc3)CN2C1=O)OC1CCCC1 (stereo partly shown)
remaining binding (binding; competition with immobilised ligand; 1 µM): 100%

CN(C)c1ncc(F)c(-c2cnn3ncccc23)n1
remaining binding (binding; 1 µM): 100%

O=C(O)c1cc(-c2ccc(C3CCNCC3)cc2)c2ccc(-c3ccc(C(F)(F)F)cc3)cc2c1
remaining binding (cell-free assay; competition with immobilised ligand; 1 µM): 100%

O=C(Nc1c[nH]nc1C(=O)NC1CCNCC1)c1cc(F)cc(F)c1
remaining binding (binding; competition with immobilised ligand; 1 µM): 100%

CN(c1ccnc(CNc2nc(Nc3ccc4c(c3)CC(=O)N4)ncc2C(F)(F)F)n1)S(C)(=O)=O
remaining binding (cell-free assay; competition with immobilised ligand; 1 µM): 51%

Nc1ncc2c(n1)-c1c([nH]c3ccc(C#CC4CC4)cc13)CCCC2
remaining binding (binding; competition with immobilised ligand; 1 µM): 100%

O=C(NS(=O)(=O)c1ccc(NCC2CCOCC2)c([N+](=O)[O-])c1)c1ccc(N2CCN(Cc3ccc(C(F)(F)F)cc3-c3ccc(Cl)cc3)CC2)cc1Oc1cnc2[nH]ccc2c1
remaining binding (cell-free assay; competition with immobilised ligand; 1 µM): 99%

C[C@H]1CCN(c2nccc(-c3cnn4ncccc34)n2)C1
remaining binding (binding; 1 µM): 100%

CN(C)C(=O)Cn1cc(-c2nc([C@@](C)(c3ccc(-c4cnc(N)nc4)cc3)C3CC3)no2)cn1
remaining binding (cell-free assay; competition with immobilised ligand; 1 µM): 100%

CN(C)c1nccc(-c2cnn3ncccc23)n1
remaining binding (binding; 1 µM): 88%

Cn1cc(Cl)c2c(Oc3c(F)cc(Nc4cc(Cl)nc(N)n4)cc3F)ccnc21
remaining binding (cell-free assay; competition with immobilised ligand; 0.1 µM): 100%

Cc1cnn2ncc(-c3ccnc(N(C)C)n3)c2c1
remaining binding (binding; 1 µM): 100%

CNC(=O)[C@@H]1CC[C@@H](n2c(-c3ccc4cnccc4c3)nc3ccc(C(=O)NCc4cccc(C(N)=O)c4)cc32)C1
remaining binding (binding; competition with immobilised ligand; 1 µM): 100%
